Laboratory results: ChEMBL document CHEMBL3616458, “Synthesis of chiral ND-322, ND-364 and ND-364 derivatives as selective inhibitors of human gelatinase” (Bioorg Med Chem, 2015)
Calls of active or inactive are those of the source. The calls are words filed in the database; no cut-off is given here.

Assays:
[1] = molecular target: T1, Matrix metalloproteinase-9 (Homo sapiens, UniProt P14780); assay: Inhibition of human full length MMP9 using Mca-Pro-Leu-Gly-Leu-Dap(Dnp)-Ala-Arg-NH2 as substrate at 10 uM incubated for 2 hrs prior to testing measured for 15 mins by fluorometric analysis relative to control
Procedure, shortened: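 MMP9 (3 nM) preincubated 2 h with inhibitor. Substrate hydrolysis was then followed for 15 min, ex 328/em 393 nm, in 50 mM HEPES pH 7.5, 150 mM NaCl, 5 mM CaCl2, 0.01% Brij-35 and 1% DMSO. Single-concentration screen gave % inhibition. […] Both were means of three experiments.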

[2] = molecular target: T2, Aminopeptidase N (Sus scrofa) (UniProt P15145); assay: Inhibition of porcine kidney microsomal APN using L-Leu-para-nitroanilide as substrate at 10 uM incubated for 2 hrs prior to substrate addition measured after 30 mins by plate reader analysis relative to control
T2 sequence (whole entry): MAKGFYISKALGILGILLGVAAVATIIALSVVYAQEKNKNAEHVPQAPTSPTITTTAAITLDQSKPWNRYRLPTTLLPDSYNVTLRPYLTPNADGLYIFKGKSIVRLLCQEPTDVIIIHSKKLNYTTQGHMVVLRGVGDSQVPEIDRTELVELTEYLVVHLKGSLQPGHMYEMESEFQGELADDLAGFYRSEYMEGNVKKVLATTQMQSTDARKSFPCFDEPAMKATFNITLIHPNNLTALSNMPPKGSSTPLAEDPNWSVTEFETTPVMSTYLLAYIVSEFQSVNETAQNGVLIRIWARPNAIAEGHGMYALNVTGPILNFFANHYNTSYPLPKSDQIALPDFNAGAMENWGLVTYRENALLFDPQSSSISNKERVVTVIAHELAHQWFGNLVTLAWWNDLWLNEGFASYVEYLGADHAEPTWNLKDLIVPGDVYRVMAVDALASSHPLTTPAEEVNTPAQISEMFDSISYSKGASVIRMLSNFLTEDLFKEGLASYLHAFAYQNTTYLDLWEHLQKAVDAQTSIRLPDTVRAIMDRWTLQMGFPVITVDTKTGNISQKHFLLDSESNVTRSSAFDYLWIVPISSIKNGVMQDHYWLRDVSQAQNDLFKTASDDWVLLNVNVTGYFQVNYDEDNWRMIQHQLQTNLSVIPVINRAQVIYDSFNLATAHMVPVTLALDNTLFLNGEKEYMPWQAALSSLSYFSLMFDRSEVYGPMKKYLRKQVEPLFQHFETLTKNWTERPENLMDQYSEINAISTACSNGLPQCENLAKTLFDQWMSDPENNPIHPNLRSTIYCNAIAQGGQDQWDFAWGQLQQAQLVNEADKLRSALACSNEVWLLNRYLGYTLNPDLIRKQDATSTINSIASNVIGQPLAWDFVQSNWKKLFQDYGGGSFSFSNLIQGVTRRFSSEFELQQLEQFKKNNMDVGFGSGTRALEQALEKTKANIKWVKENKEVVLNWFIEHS
Procedure, shortened: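 Porcine kidney microsomal aminopeptidase and inhibitors in 50 mM PBS pH 7.2, preincubated 2 h at 37 °C. L-Leu-p-nitroanilide substrate then added and incubated 30 min at 37 °C. Hydrolysis followed as absorbance change at 405 nm. Single-concentration % inhibition, mean of three experiments.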

[3] = molecular target: Histone deacetylase (HDAC1 and HDAC2) (Homo sapiens) (UniProt Q13547+Q92769); assay: Inhibition of HDAC1/2 in human HeLa cells using Boc-Lys (acetyl)-AMC as substrate at 10 uM incubated for 2 hrs prior to substrate addition measured after 30 mins by fluorescence assay relative to control; format: cell-based
Procedure, shortened: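 HeLa nuclear extract (mainly HDAC1 and HDAC2) as enzyme source in 15 mM Tris–HCl pH 8.0 at 37 °C. Enzyme added to compound solutions, then Boc-Lys(acetyl)-AMC substrate and a further 30 min incubation. Developer containing trypsin and TSA added; fluorescence read 20 min later at 390/460 nm. Single-concentration % inhibition, mean of three experiments.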

[4] = molecular target: 72 kDa type IV collagenase (Homo sapiens, UniProt P08253); assay: Inhibition of human full length MMP2 using Mca-Pro-Leu-Gly-Leu-Dap(Dnp)-Ala-Arg-NH2 as substrate incubated for 2 hrs prior to testing measured for 15 mins by fluorometric analysis
[5] = molecular target: T1, Matrix metalloproteinase-9; assay: Inhibition of human full length MMP9 using Mca-Pro-Leu-Gly-Leu-Dap(Dnp)-Ala-Arg-NH2 as substrate incubated for 2 hrs prior to testing measured for 15 mins by fluorometric analysis

T1 sequence (P14780 whole entry): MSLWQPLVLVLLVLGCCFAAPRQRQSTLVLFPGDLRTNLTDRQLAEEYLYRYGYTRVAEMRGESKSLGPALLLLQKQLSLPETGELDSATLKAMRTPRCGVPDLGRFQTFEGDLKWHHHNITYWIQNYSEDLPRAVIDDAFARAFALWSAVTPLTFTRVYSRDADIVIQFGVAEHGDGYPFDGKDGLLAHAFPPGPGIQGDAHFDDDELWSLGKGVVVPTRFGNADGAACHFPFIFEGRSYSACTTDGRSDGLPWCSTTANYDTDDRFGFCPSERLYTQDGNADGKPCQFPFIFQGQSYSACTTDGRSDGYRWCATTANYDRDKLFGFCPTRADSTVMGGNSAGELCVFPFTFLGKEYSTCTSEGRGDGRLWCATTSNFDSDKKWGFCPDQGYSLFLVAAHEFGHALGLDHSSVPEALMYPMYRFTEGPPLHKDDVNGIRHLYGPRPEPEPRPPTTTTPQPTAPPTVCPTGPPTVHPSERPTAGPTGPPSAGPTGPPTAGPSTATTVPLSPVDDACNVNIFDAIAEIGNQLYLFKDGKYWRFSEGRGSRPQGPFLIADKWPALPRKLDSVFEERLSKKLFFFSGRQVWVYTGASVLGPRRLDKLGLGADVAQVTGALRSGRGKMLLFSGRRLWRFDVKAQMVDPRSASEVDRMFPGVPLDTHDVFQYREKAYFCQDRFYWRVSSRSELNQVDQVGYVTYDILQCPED
Sequence of Histone deacetylase (HDAC1 and HDAC2) (Homo sapiens) (Q13547 whole entry, looked up): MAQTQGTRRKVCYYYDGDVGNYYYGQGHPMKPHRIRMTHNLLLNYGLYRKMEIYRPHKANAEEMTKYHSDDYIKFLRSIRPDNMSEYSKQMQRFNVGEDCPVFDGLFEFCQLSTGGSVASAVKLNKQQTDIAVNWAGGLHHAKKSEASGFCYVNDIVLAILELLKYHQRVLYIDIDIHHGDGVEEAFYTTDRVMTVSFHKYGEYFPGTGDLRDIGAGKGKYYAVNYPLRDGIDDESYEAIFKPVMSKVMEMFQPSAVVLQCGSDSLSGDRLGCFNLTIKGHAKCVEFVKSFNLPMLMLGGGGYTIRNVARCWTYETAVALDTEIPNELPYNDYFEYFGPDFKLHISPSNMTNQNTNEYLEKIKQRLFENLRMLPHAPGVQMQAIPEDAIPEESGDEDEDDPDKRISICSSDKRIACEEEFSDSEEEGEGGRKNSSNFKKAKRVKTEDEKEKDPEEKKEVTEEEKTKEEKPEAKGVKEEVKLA
Sequence of Histone deacetylase (HDAC1 and HDAC2) (Homo sapiens) (Q92769 whole entry, looked up): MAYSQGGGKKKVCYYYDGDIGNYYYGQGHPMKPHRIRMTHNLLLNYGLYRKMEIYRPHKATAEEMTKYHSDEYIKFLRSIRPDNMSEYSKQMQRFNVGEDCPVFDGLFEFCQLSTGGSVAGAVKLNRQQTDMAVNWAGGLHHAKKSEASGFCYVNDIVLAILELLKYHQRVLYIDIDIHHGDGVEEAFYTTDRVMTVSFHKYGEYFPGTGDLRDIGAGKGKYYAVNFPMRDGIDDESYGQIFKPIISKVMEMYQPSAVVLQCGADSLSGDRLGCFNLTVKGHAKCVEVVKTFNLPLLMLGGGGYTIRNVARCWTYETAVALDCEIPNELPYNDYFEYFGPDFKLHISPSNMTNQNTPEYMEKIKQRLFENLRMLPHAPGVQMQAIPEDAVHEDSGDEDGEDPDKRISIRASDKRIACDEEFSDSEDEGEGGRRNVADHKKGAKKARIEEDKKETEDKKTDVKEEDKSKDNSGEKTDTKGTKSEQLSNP
Sequence of 72 kDa type IV collagenase (P08253 whole entry): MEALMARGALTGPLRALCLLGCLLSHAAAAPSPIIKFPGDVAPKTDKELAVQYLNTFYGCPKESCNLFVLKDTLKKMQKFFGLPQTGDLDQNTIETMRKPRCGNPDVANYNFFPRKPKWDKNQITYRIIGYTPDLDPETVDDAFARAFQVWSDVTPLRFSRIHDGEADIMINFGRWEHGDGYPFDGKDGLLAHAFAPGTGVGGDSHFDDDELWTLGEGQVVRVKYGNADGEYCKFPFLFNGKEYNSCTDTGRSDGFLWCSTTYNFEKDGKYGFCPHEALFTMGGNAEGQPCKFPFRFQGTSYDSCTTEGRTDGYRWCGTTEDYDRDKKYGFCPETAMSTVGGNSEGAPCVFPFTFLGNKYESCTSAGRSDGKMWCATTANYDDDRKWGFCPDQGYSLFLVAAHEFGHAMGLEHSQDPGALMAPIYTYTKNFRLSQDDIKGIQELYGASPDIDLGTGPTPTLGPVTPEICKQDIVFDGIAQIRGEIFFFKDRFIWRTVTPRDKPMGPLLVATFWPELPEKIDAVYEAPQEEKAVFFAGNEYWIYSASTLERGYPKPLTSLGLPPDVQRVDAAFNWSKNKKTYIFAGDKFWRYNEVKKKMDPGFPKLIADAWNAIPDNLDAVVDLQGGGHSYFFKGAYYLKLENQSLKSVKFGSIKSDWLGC

Compound	inhibition [1] [%]	inhibition [2]	inhibition [3]	IC50 [4] [nM]	IC50 [5] [nM]
CC(=O)Nc1ccc(Oc2ccc([S+]([O-])C[C@H]3CS3)cc2)cc1 (single isomer, unassigned)	24.8	inactive	inactive		
CC(=O)Nc1ccc(Oc2ccc(S(=O)(=O)C[C@@H]3CS3)cc2)cc1	91.1	inactive	inactive		
CC(=O)Nc1ccc(Oc2ccc([S@@+]([O-])C[C@H]3CS3)cc2)cc1	34.4	inactive	inactive		
CC(=O)Nc1ccc(Oc2ccc([S@@+]([O-])C[C@@H]3CS3)cc2)cc1	23.7	inactive	inactive		
CC(=O)Nc1ccc(Oc2ccc(S(=O)(=O)C[C@H]3CS3)cc2)cc1	96.2	inactive	inactive		
Nc1ccc(Oc2ccc(S(=O)(=O)C[C@@H]3CS3)cc2)cc1	98.3	inactive	inactive		
CC(=O)Nc1ccc(Oc2ccc([S+]([O-])C[C@@H]3CS3)cc2)cc1 (single isomer, unassigned)	3.4	inactive	inactive		
CC(=O)Nc1ccc(Oc2ccc(S(=O)(=O)CC3CS3)cc2)cc1 (racemic)	97.2	inactive	inactive		
COc1ccc(S(=O)(=O)N(CC(=O)NO)CC(C)C)cc1	100			2	5.9
Nc1ccc(Oc2ccc(S(=O)(=O)CC3CS3)cc2)cc1 (racemic)	96.7	inactive	inactive		
Nc1ccc(Oc2ccc(S(=O)(=O)C[C@H]3CS3)cc2)cc1	97.4	inactive	inactive		
